MIC, logP and IC50 data for 10 compounds are collected here from ChEMBL document CHEMBL4229515, “A novel synthesis of 2-arylbenzimidazoles in molecular sieves-MeOH system and their antitubercular activity” (Bioorg Med Chem, 2018).

SMILES strings stand for the structures. Converted amounts (≈) assume the structure as drawn.

For data set [1], the system named is Mycobacterium tuberculosis. Nature of the data set: Antimycobacterial activity against Mycobacterium tuberculosis H37Rv by BACTEC 460 radiometric method. Format: functional. Put shortly:
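Radiometric BACTEC assay against the H37Rv strain, run per a previously reported method. Positive controls were rifampicin, streptomycin and isoniazid. The MIC was read in µM.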

Data set [2] is described as follows: Lipophilicity, log P of the compound. Format: physicochemical. The following applies: octanol/water.
Data set [3] has as its target DNA gyrase subunit A/DNA gyrase subunit B (Mycobacterium tuberculosis (strain ATCC 25618 / H37Rv), UniProt P9WG45+P9WG47). Description: Inhibition of Mycobacterium tuberculosis DNA gyrase supercoiling activity using relaxed pBR322 as substrate after 30 mins by agarose gel electrophoresis. Format: protein-complex assay.

DNA gyrase subunit A/DNA gyrase subunit B, sequence (P9WG45 whole entry): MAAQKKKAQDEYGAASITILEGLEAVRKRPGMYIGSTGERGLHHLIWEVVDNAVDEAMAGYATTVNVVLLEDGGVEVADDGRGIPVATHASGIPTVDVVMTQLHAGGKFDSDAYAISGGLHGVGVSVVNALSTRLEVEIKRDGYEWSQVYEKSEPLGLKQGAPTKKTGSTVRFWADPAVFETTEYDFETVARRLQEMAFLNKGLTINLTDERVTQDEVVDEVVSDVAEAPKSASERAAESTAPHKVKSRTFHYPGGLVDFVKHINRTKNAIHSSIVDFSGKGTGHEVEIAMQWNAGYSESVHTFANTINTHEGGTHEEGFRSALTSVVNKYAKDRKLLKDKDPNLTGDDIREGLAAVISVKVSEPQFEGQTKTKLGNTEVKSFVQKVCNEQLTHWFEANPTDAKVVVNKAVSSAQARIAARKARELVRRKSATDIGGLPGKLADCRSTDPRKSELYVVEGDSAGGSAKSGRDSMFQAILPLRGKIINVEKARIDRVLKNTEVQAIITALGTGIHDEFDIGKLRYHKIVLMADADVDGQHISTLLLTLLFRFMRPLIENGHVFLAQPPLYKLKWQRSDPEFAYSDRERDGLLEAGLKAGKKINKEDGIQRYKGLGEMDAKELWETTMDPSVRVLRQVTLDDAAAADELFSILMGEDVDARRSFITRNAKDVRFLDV
DNA gyrase subunit A/DNA gyrase subunit B, sequence (P9WG47 whole entry): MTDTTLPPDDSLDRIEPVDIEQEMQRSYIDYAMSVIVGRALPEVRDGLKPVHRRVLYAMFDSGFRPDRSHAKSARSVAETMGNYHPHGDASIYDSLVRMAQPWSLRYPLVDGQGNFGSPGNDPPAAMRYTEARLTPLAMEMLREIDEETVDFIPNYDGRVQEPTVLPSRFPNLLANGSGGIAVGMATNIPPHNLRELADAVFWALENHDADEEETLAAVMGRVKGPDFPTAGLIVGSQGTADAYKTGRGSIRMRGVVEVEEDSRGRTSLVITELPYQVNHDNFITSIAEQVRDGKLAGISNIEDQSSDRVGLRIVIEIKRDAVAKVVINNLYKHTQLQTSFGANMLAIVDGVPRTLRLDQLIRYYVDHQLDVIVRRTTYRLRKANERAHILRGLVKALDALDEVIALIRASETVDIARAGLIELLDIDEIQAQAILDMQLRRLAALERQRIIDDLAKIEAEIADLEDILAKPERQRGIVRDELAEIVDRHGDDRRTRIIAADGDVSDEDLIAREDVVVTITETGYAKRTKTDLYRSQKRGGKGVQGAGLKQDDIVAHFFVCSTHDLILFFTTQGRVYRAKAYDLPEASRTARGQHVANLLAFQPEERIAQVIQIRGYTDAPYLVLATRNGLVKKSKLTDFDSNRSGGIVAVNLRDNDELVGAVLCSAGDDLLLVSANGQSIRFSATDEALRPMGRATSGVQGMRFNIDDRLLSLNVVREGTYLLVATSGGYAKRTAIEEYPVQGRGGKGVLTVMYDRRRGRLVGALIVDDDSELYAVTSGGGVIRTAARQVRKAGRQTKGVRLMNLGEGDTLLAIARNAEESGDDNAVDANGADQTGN

In general, MIC refers to the smallest concentration in the dilution series that meets the test's criterion for growth inhibition. Low readings indicate inhibition by little substance, high ones a need for much substance. For orientation: logP means the decadic logarithm of the partition coefficient of the neutral form, usually between octanol and water. For the compound `COc1ccccc1-c1nc2ccccc2[nH]1`, in data set [1], the MIC was determined as 406 µM (≈ 91.1 µg/mL). Moreover, the logP in data set [2] (read-out: logP) amounted to 2.74.

As for `Fc1ccc(Cn2c(-c3ccc(F)cc3)nc3ccccc32)cc1`, in data set [1], inhibition of growth (MIC) required 312 µM (≈ 99.9 µg/mL). For the same compound, the logP in data set [2] (read-out: logP) is 5.51.

Turning to `COc1ccc2c(c1)nc(-c1ccc(F)cc1)n2Cc1ccc(F)cc1`, in data set [1], the MIC turned out to be 285 µM (≈ 99.9 µg/mL). Also, in data set [2] (read-out: logP), the logP came out at 5.02.

As for `Oc1ccc(-c2nc3ccccc3[nH]2)cc1`, 424 µM (≈ 89.1 µg/mL) was the least that counted as inhibitory in data set [1] (MIC). The logP in data set [2] (read-out: logP) came to 2.47.

For `NNC(=O)c1ccncc1` [ISONIAZID], the MIC in data set [1] stood at 1 µM (≈ 0.137 µg/mL). Moreover, the logP in data set [2] was 0.64.

As a reminder, the IC50 is the concentration that gives 50% inhibition. Low values mean greater potency in that assay, high ones weaker potency in that assay. `COc1ccc2[nH]c(-c3ccc(F)cc3)nc2c1` yielded a minimal inhibitory concentration (MIC) in data set [1] of 103 µM (≈ 25 µg/mL). In data set [2] (read-out: logP), the logP was 2.9. This compound gave a half-maximal inhibitory concentration (IC50) in data set [3] of 380 µM.

Turning to `c1ccc2c(c1)nc(-c1ccc3c(c1)OCO3)n2Cc1ccc2c(c1)OCO2`, the MIC in data set [1] turned out to be 67 µM (≈ 24.9 µg/mL). Besides, the logP in data set [2] (read-out: logP) was found to be 2.64. In data set [3], this compound displayed an IC50 of 85.7 µM.

Consider `[H]/N=C(/N)N[C@H]1[C@H](O)[C@@H](O)[C@H](O[C@@H]2O[C@@H](C)[C@](O)(C=O)[C@H]2O[C@@H]2O[C@@H](CO)[C@H](O)[C@@H](O)[C@@H]2NC)[C@@H](N/C(N)=N\[H])[C@@H]1O` [STREPTOMYCIN], for which, in data set [1], it took 4 µM (≈ 2.33 µg/mL) to inhibit growth (MIC). The lipophilicity (logP) in data set [2] (read-out: logP) was 8.01.

As to `COc1ccc2c(c1)nc(-c1ccc3c(c1)OCO3)n2Cc1ccc2c(c1)OCO2`, in data set [1], the lowest concentration to inhibit growth (MIC) was 24 µM (≈ 9.66 µg/mL). The logP in data set [2] (read-out: logP) was 4.26. For the same compound, in data set [3], the IC50 amounted to 294 µM.

In the case of `CO[C@H]1/C=C/O[C@@]2(C)Oc3c(C)c(O)c4c(O)c(c(/C=N/N5CCN(C)CC5)c(O)c4c3C2=O)NC(=O)/C(C)=C\C=C\[C@H](C)[C@H](O)[C@@H](C)[C@@H](O)[C@@H](C)[C@H](OC(C)=O)[C@@H]1C` [RIFAMPIN], the minimum inhibitory concentration (MIC) in data set [1] turned out to be 3 µM (≈ 2.47 µg/mL). In addition, the log partition coefficient (logP) in data set [2] is listed as 3.72.
